In ChEMBL document CHEMBL5252546, “Salutaxel, a Conjugate of Docetaxel and a Muramyl Dipeptide (MDP) Analogue, Acts as Multifunctional Prodrug That Inhibits Tumor Growth and Metastasis” (J Med Chem, 2018):
Blank lines part the entries; values can stand above or below the compound they belong to. Active and inactive are the calls of the source. The rule behind the calls is not given here.

How the values were obtained:
[1] = tested on: 4T1; assay: Antitumor activity against mouse 4T1 cells implanted in BALB/c mouse assessed as decrease in lung MMP2 expression level at 5.7 mg/kg,iv administrated once per week for 4 weeks in presence of compound 5b by western blot assay; format: functional, organism-based
Method in brief: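 4T1 cells injected into mammary fat pads of BALB/c mice. Saline vehicle or test article given iv once weekly for 4 weeks. Spleen, lung and tumor lysates immunoblotted for MMP2/MMP9 with β-actin as loading control. Bands averaged over five mice per group, representative of two independent experiments.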

[2] = tested on: 4T1; assay: Antitumor activity against mouse 4T1 cells xenografted with BALB/c mouse assessed as inhibition of tumor growth at 5.7 mg/kg,iv administrated once per week for 4 weeks; format: functional; conditions: 4T1, 672 h
Method in brief: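 4T1 cells injected into mammary fat pads of BALB/c mice. Dosing iv once per week for 4 weeks, saline vehicle; single-agent arms were given alone or with the peptide component (5b or 6). Endpoints were body weight, tumour volume, tumour weight, lung metastatic nodule count and lung metastasis score. Mean ± SEM, n = 10; ANOVA and Student's t test.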

[3] = tested on: 4T1; assay: Antitumor activity against mouse 4T1 cells implanted in BALB/c mouse assessed as decrease in lung metastasis at 5.7 mg/kg,iv administrated once per week for 4 weeks in presence of MDA-205 by H and E staining based assay; format: functional, organism-based
Method in brief: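 BALB/c mice bearing orthotopic mammary fat pad 4T1 tumors, dosed iv weekly for 4 weeks with saline vehicle as control. Lung sections stained with hematoxylin and eosin and examined by light microscopy at 40× for metastasis, inflammatory infiltration and alveolar wall thickening.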

[4] = Half life in mouse plasma implanted with mouse 4T1 cells at 5.7 mg/kg,iv measured upto 72 hrs; format: ADME, organism-based
[5] = Drug concentration in plasma of rat at 2.28 mg/kg,iv measured upto 24 hrs; format: ADME, organism-based; conditions: in vivo
Method in brief: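 Taxane given as a single intravenous dose: 2.28 mg/kg to rats by injection and 1.14 mg/kg to Beagle dogs by infusion. Plasma concentrations were then measured.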

[6] = Volume of distribution at steady state in rat at 8 mg/kg,iv measured upto 24 hrs; format: ADME, organism-based; conditions: in vivo, read-out: Vdss
[7] = Drug metabolism in rat urine assessed as metabolite docetaxel formation at 4 mg/kg,iv measured after 24 hrs; format: ADME, organism-based; conditions: in vivo
[8] = MRT in mouse plasma implanted with mouse 4T1 cells at 10 mg/kg,iv measured upto 72 hrs; format: ADME, organism-based
[9] = Chronic toxicity in male Beagle dog at 3 to 18 mg/kg,iv administered once per week for 30 days; format: organism-based, Canis lupus familiaris; conditions: in vivo, 720 h, dose 3-18 mg/kg, time 30 day
Method in brief: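 Long-term toxicity: rats given iv 2, 4 or 8 mg/kg and dogs 3, 6 or 18 mg/kg once weekly over 30 days; toxicokinetics recorded; highest non-severely toxic dose determined by sex.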

[10] = Stability in rat plasma assessed as compound remaining at 40 uM incubated for 6 hrs; format: ADME, cell-free
[11] = MRT (0 to infinity) in rat at 4 mg/kg,iv measured upto 24 hrs; format: ADME, organism-based; conditions: in vivo
[12] = AUC (0-t) in mouse tumor implanted with mouse 4T1 cells at 10 mg/kg,iv measured upto 72 hrs; format: ADME, organism-based, Neoplasm; set-up: time < 72 hrs, dose 10 mg/kg, route iv
Method in brief: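 4T1 tumor-bearing mice (4T1 cells implanted in the mammary fat pad) received a single iv dose of 10 mg/kg. Plasma and tumor tissue were sampled up to 72 h, with n = 6. Levels of parent and of released docetaxel were measured. AUC came from noncompartmental analysis, reported as mean ± SD.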

[13] = Clearance in rat at 8 mg/kg,iv measured upto 24 hrs; format: ADME, organism-based; conditions: in vivo
Method in brief: (§1)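 Rats were given a single iv injection at 2, 4 or 8 mg/kg. Plasma parent drug and released docetaxel were followed over time. Cmax, Tmax, AUC, MRT, t1/2, CL and Vss were reported for males, females and all animals combined.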

[14] = Half life in female rat at 8 mg/kg,iv measured upto 24 hrs; format: ADME, organism-based; conditions: in vivo
[15] = Cmax in Beagle dog at 1 mg/kg,iv measured upto 24 hrs; format: ADME, organism-based, Canis lupus familiaris; set-up: dose 1 mg/kg, time < 24 hrs, route iv; conditions: in vivo
Method in brief: (§2)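 Beagle dogs were given a single iv infusion at 1, 2 or 4 mg/kg. Plasma parent drug and released docetaxel were followed over time. Cmax, Tmax, AUC, MRT, t1/2, CL and Vss were reported by sex and for all dogs combined.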

[16] = MRT (0 to infinity) in male Beagle dog at 1 mg/kg,iv measured upto 24 hrs; format: ADME, organism-based, Canis lupus familiaris; conditions: in vivo
[17] = tested on: MDA-MB-468; assay: Antiproliferative activity against human MDA-MB-468 cells assessed inhibition of cell growth incubated for 72 hrs by SRB assay; format: functional, cell-based; conditions: MDA-MB-468, 72 h
[18] = Toxicity in BALB/c mouse xenografted with human A549/Taxol cells assessed as body weight loss at 10 mg/kg,iv administrated once per week for 3 weeks; format: organism-based, A549/TR; conditions: in vivo, 504 h
[19] = tested on: HT-29; assay: Antiproliferative activity against human HT-29 cells assessed inhibition of cell growth incubated for 72 hrs by SRB assay; format: functional, cell-based; conditions: HT-29, 72 h
[20] = Half life in male rat at 4 mg/kg,iv measured upto 24 hrs; format: ADME, organism-based; conditions: in vivo
[21] = AUC (0-t) in rat at 8 mg/kg,iv measured upto 24 hrs; format: ADME, organism-based; set-up: dose 8 mg/kg, time < 24 hrs, route iv; conditions: in vivo
Method in brief: (§3)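 Single iv dose: rats 2, 4 or 8 mg/kg by intravenous injection; Beagle dogs 1, 2 or 4 mg/kg by intravenous infusion. Plasma concentration–time data were analysed by sex and pooled. Reported parameters: Cmax, Tmax, AUC0−t, AUC0−∞, MRT0−∞, t1/2, CL, Vss, given as mean ± SD.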

[22] = Prodrug conversion in mouse tumor implanted with mouse 4T1 cells assessed as MRT of docetaxel at 4 mg/kg,iv measured upto 72 hrs; format: ADME, organism-based, Neoplasm; conditions: in vivo
[23] = Tmax in male Beagle dog at 1 mg/kg,iv measured upto 24 hrs; format: ADME, organism-based, Canis lupus familiaris; conditions: in vivo
[24] = tested on: 4T1; assay: Antitumor activity against mouse 4T1 cells implanted in BALB/c mouse assessed as decrease in spleen MDSC cells at 10 mg/kg,iv measured after 28 days (reference value: 38%); format: functional; set-up: scale not given: the % may be the effect or the level left; conditions: time 28 day
[25] = Cmax in rat at 8 mg/kg,iv measured upto 24 hrs; format: ADME, organism-based; set-up: time < 24 hrs, dose 8 mg/kg, route iv; conditions: in vivo; method in brief: as §1
[26] = AUC (0-infinity) in female Beagle dog at 4 mg/kg,iv measured upto 24 hrs; format: ADME, organism-based, Canis lupus familiaris; set-up: dose 4 mg/kg, time < 24 hrs, route iv; conditions: in vivo; method in brief: as §3
[27] = AUC (0-t) in male rat at 4 mg/kg,iv measured upto 24 hrs; format: ADME, organism-based; set-up: time < 24 hrs, dose 4 mg/kg, route iv; conditions: in vivo; method in brief: as §3
[28] = Volume of distribution at steady state in rat at 2 mg/kg,iv measured upto 24 hrs; format: ADME, organism-based; conditions: in vivo, read-out: Vdss
[29] = Acute toxicity in Sprague-Dawley rat assessed as maximum tolerated dose at iv administration; format: organism-based; conditions: in vivo
Method in brief: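 Acute toxicity after a single intravenous administration. […] In dogs, an approximate lethal dose range was determined.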

[30] = Cmax in female Beagle dog at 4 mg/kg,iv measured upto 24 hrs; format: ADME, organism-based, Canis lupus familiaris; set-up: time < 24 hrs, dose 4 mg/kg, route iv; conditions: in vivo; method in brief: as §2
[31] = AUC (0-t) in male rat at 2 mg/kg,iv measured upto 24 hrs; format: ADME, organism-based; set-up: time < 24 hrs, dose 2 mg/kg, route iv; conditions: in vivo; method in brief: as §3
[32] = Drug metabolism in rat hepatocytes assessed as MDA-205 metabolite formation at 20 uM incubated for 180 mins; format: ADME, cell-based, Hepatocyte; conditions: 3 h
[33] = Tmax in female rat at 2 mg/kg,iv measured upto 24 hrs; format: ADME, organism-based; conditions: in vivo

half-life [4]: 217 min | Drug uptake [5]: 45%
SMILES: CC(=O)O[C@@]12CO[C@@H]1C[C@H](O)[C@@]1(C)C(=O)[C@H](O)C3=C(C)[C@@H](OC(=O)[C@H](O)[C@@H](NC(=O)OC(C)(C)C)c4ccccc4)C[C@@](O)([C@@H](OC(=O)c4ccccc4)[C@H]21)C3(C)C [DOCETAXEL ANHYDROUS]
Activity [1]: inactive | inhibition in vivo at 5.7 mg/kg [2]: 19.6% | Activity [3]: Active

SMILES: CC(=O)O[C@@]12CO[C@@H]1C[C@H](O)[C@@]1(C)C(=O)[C@H](O)C3=C(C)[C@@H](OC(=O)[C@H](OC(=O)CCC(=O)NCCCC[C@H](NC(=O)CC[C@@H](NC(=O)[C@H](C)NC(=O)/C=C/c4ccc(F)cc4Cl)C(N)=O)C(=O)O)[C@@H](NC(=O)OC(C)(C)C)c4ccccc4)C[C@@](O)([C@@H](OC(=O)c4ccccc4)[C@H]21)C3(C)C
Vd [6]: 0.096 L/kg | Drug metabolism [7]: Metabolite_Detected | MRT [8]: 27 min | Activity [9]: Non-Toxic | Stability [10]: Stable | MRT inf [11]: 19.1 min | AUC(0-t) at 72 h [12]: 0.11 µM·h | clearance [13]: 2.97 mL/min/kg | half-life [14]: 15.2 min | Cmax [15]: 3880 ng/mL | MRT inf [16]: 12.1 min | IC50 [17]: 16.3 nM | Activity [18]: Non-Toxic | IC50 [19]: 16.3 nM | half-life [20]: 10.7 min | AUC(0-t) at 24 h [21]: 45800 ng·h/mL | MRT [22]: 87.4 h | Tmax [23]: 30 min | Activity [24]: 20.2% | Cmax [25]: 62200 ng/mL | AUC(0-inf) [26]: 20300 ng·h/mL | AUC(0-t) at 24 h [27]: 20700 ng·h/mL | Vd [28]: 0.071 L/kg | MTD [29]: 9.4 mg/kg | Cmax [30]: 30800 ng/mL | AUC(0-t) at 24 h [31]: 6090 ng·h/mL | Drug metabolism [32]: Metabolite_Detected | Tmax [33]: 4.98 min
